# This is one part of the list. A number with no mark means an inactive call.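 Rule for the calls: active = fluorescence in ABCG2-expressing cells above the plate's control-well mean plus 3 SD (cut at about 15 in these data); inactive = the rest.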
# Experiment: compound autofluorescence in ABCG2-expressing IgMXP3 cells, confirmation, artefact control for ABC transporter inhibitor project, cell-based, 488/530 nm, flow cytometry (AID 1480)
# Conditions: compound autofluorescence 488/530 nm, at 6.6 µM, active compounds read high
# Summary of the method: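 Material: ABCG2-expressing drug-resistant IgMXP3 cells | Input: 3 million cells/mL final | Medium: JC-1 kit assay buffer | Probe or stimulus: no JC-1 substrate | Times: Cell–compound exposure 10 min, 25 °C, end-over-end rotation | Measured by: High-throughput flow cytometry, green FL1 channel fluorescence | Evaluation: Compound-well median cell fluorescence minus DMSO-well median fluorescence | Benchmarks: DMSO-only wells as cell background reference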
smiles,measurement,value
COC(=O)COc1cc(C)cc2oc(=O)c3c(c12)CCCC3,fluorescence,1.36

# — PubChem BioAssay AID1480 (NMMLSC, 2009)
